Experiment [1] concerns the target T1, C-C chemokine receptor type 1 (Homo sapiens) (UniProt P32246).
T1 sequence (whole entry): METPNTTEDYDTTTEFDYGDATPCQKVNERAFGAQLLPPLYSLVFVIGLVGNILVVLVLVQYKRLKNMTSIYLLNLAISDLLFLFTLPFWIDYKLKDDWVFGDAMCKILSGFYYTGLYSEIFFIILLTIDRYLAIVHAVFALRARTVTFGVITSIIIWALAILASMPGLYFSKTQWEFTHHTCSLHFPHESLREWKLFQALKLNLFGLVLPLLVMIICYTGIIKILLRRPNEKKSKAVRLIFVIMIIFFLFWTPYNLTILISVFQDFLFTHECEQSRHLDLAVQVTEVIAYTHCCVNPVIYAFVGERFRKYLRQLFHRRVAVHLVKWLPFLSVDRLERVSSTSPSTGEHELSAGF
Put plainly: Inhibition of CCR1 at 10 uM.

The target of experiment [2] is C-C chemokine receptor type 2 (Homo sapiens, UniProt P41597). In words: Displacement of [125]MCP1 from CCR2 in human PBMCs. In a few lines: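 Competition binding with 0.3 nM [125I]MCP-1 on human peripheral blood mononuclear cells at 23 °C. IC50 given as mean ± SD (n = 2) or mean ± SEM (n > 2). Single determinations are listed with n = 1.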

Structures are written as SMILES.

Sequence of C-C chemokine receptor type 2 (P41597 whole entry): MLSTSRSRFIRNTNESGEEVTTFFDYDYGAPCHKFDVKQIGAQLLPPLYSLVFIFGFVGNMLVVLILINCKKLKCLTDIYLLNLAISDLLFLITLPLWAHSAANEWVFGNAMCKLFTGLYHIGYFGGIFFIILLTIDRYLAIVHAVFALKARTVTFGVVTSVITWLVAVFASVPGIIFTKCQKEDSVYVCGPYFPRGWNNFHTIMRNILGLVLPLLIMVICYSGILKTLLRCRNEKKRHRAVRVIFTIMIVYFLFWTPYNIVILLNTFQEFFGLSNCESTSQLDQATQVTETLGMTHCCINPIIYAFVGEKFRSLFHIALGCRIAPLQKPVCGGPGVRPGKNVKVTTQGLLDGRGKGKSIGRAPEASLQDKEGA

Consider `Cc1ccc(CN2CC[C@@H](NC(=O)CNC(=O)c3cccc(C(F)(F)F)c3)C2)c(C)c1`, for which the inhibition in experiment [1] is < 30%. In experiment [2], the half-maximal inhibitory concentration (IC50) is 17 nM.

For the compound `CON(C)C(=O)[C@H](CNCc1ccc(C)cc1C)NC(=O)CNC(=O)c1cccc(C(F)(F)F)c1`, the inhibition in experiment [1] is < 30%. In experiment [2], this compound came in with a half-inhibitory concentration (IC50) of 110 nM. `Cc1ccc(CNC[C@H](NC(=O)CNC(=O)c2cccc(C(F)(F)F)c2)C(=O)NCC(F)(F)F)c(C)c1`: the inhibition in experiment [1] is < 30%. This compound displayed an IC50 in experiment [2] of 55 nM.

Take `COC(=O)[C@@H](CNC(=O)CNC(=O)c1cccc(C(F)(F)F)c1)NCc1ccc(C)cc1C`: the inhibition in experiment [1] is < 30%. The compound also had an IC50 in experiment [2] of 15000 nM. `COc1ccc(CNC[C@H](NC(=O)CNC(=O)c2cccc(C(F)(F)F)c2)C(=O)NC(C)(C)C)c(C)c1`: the inhibition in experiment [1] was < 30%. For the same compound, the IC50 in experiment [2] stood at 47 nM. As to `COc1cc(C)c(CNC[C@H](NC(=O)CNC(=O)c2cccc(C(F)(F)F)c2)C(=O)NC(C)(C)C)cc1C`, in experiment [1], the inhibition is < 30%. Also, the IC50 in experiment [2] stood at 1300 nM.

Consider `CCNC(=O)[C@H](CNCc1ccc(C)cc1C)NC(=O)CNC(=O)c1cccc(C(F)(F)F)c1`, for which the inhibition in experiment [1] was < 30%. Moreover, the half-maximal inhibitory concentration (IC50) in experiment [2] was 110 nM.

On to `CCNC(=O)[C@@H](CNC(=O)CNC(=O)c1cccc(C(F)(F)F)c1)NCc1ccc(C)cc1C`, for which the inhibition in experiment [1] is < 30%. For the same compound, the IC50 in experiment [2] was 22000 nM. For `Cc1ccc(CNC[C@H](NC(=O)CNC(=O)c2cccc(C(F)(F)F)c2)C(=O)NC(C)(C)C)cc1[N+](=O)[O-]` the same measures were < 30% and 670 nM. On to `Cc1ccc(CNC[C@H](NC(=O)CNC(=O)c2cc(C(F)(F)F)ccc2NCC(C)C)C(=O)NC(C)(C)C)c(C)c1`, for which the inhibition in experiment [1] was < 30%. Besides, the IC50 in experiment [2] is 23 nM. For `CCNC(=O)[C@@H](CNCc1ccc(C)cc1C)NC(=O)CNC(=O)c1cccc(C(F)(F)F)c1`, the inhibition in experiment [1] is < 30%. In experiment [2], this compound came in with a concentration for half-maximal inhibition (IC50) of 560 nM. Consider `Cc1ccc(CNC[C@H](NC(=O)CNC(=O)c2cccc(C(F)(F)F)c2)C(=O)NC(C)C)c(C)c1`, for which, in experiment [1], the inhibition was < 30%. This compound also gave an IC50 in experiment [2] of 170 nM. `CCNC(=O)[C@H](CCNCc1ccc(C)cc1C)NC(=O)CNC(=O)c1cccc(C(F)(F)F)c1`: the inhibition in experiment [1] was < 30%. Further, the 50% inhibitory concentration (IC50) in experiment [2] was found to be 410 nM. `Cc1ccc(CNC[C@H](NC(=O)CNC(=O)c2cccc(C(F)(F)F)c2)C(=O)NC2CCCC2)c(C)c1`: the inhibition in experiment [1] is < 30%. In experiment [2], this compound came in with an IC50 of 99 nM. Turning to `CCCCc1ccc(CNC[C@H](NC(=O)CNC(=O)c2cccc(C(F)(F)F)c2)C(=O)NC(C)(C)C)cc1`, the inhibition in experiment [1] was < 30%. The compound also came in with an IC50 in experiment [2] of 5600 nM. The like results for `Cc1ccc(CNC[C@H](NC(=O)CNC(=O)c2cccc(C(F)(F)F)c2)C(=O)NCC2CC2)c(C)c1` were, in that order, < 30% and 60 nM. Take `Cc1ccc(CNC[C@H](NC(=O)CNC(=O)c2cccc(C(F)F)c2)C(=O)NC(C)(C)C)c(C)c1`: in experiment [1], the inhibition is < 30%. This compound also registered an IC50 in experiment [2] of 400 nM.

Regarding `CCc1ccc(CNC[C@H](NC(=O)CNC(=O)c2cccc(C(F)(F)F)c2)C(=O)NC(C)(C)C)cc1`, in experiment [1], the inhibition was < 30%. Further, in experiment [2], the IC50 came out at 530 nM. In the case of `CCNC(=O)[C@H](CCN(C)Cc1ccc(C)cc1C)NC(=O)CNC(=O)c1cccc(C(F)(F)F)c1`, the inhibition in experiment [1] was < 30%. In experiment [2], this compound showed an IC50 of 150 nM. For `CNc1cc(C(=O)NCC(=O)N[C@@H](CNCc2ccc(C)cc2C)C(=O)NC(C)(C)C)cc(C(F)(F)F)c1` the same measures were < 30% and 16 nM. As to `Cc1ccc(CNC[C@@H](NC(=O)CNC(=O)c2cccc(C(F)(F)F)c2)C(=O)NC(C)(C)C)c(C)c1`, in experiment [1], the inhibition is < 30%. Besides, in experiment [2], the IC50 is 110 nM. For `Cc1ccc(CNC[C@H](NC(=O)CNC(=O)c2cccc(C(F)(F)F)c2)C(C)C)c(C)c1`, in experiment [1], the inhibition was < 30%.

With `Cc1ccc(CNC[C@@H](C)NC(=O)CNC(=O)c2cccc(C(F)(F)F)c2)c(C)c1`, the inhibition in experiment [1] is < 30%.

As a reminder, the inhibition is the change of the read-out against control, counted positive when it falls. Low readings indicate little suppression, high ones strong suppression. A word on the IC50: it is the point on the concentration scale where inhibition reaches its midpoint.
